Data reported in ChEMBL document CHEMBL3351505, “Ultrasound-assisted synthesis of novel 1,2,3-triazoles coupled diaryl sulfone moieties by the CuAAC reaction, and biological evaluation of them as antioxidant and antimicrobial agents” (Eur J Med Chem, 2014).
≈ marks a conversion by molar mass, not a printed value. Calls of active or inactive are those of the source. The rule behind the calls is not given here.

How the values were obtained:
Saccharomyces cerevisiae [1] = test: Antifungal activity against Saccharomyces cerevisiae using 100 uL of test compound after 48 hrs by agar well diffusion method; type: functional
How it was run: (§1)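 Agar well diffusion. Sabouraud dextrose agar was spread with yeast or fungal suspension at 1×10⁶ CFU/mL, and 10 mm wells were cut. Wells were loaded with compound solution made at 200 mg per 1 mL DMSO. Plates were incubated 48 h at 28 °C and inhibition zones were measured. DMSO served as the negative control.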

Priestia megaterium [2] = test: Antibacterial activity against Bacillus megaterium ATCC 9885 after 24 hrs by two fold serial dilution method; type: functional
Bacillus subtilis [3] = test: Antibacterial activity against Bacillus subtilis ATCC 6633 using 100 uL of test compound after 24 hrs by agar well diffusion method; type: functional
How it was run: (§2)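 Agar well diffusion. Nutrient agar was spread with bacterial suspension at 1×10⁸ CFU/mL, and 10 mm wells were cut. Wells were loaded with compound solution made at 200 mg per 1 mL DMSO. Plates were incubated 24 h at 37 °C and inhibition zones were measured. DMSO served as the negative control.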

Klebsiella pneumoniae [4] = test: Antibacterial activity against Klebsiella pneumoniae ATCC 13883 using 100 uL of test compound after 24 hrs by agar well diffusion method; type: functional; how it was run: as §2
Staphylococcus aureus [5] = test: Antibacterial activity against Staphylococcus aureus ATCC 29213 using 100 uL of test compound after 24 hrs by agar well diffusion method; type: functional; how it was run: as §2
Pseudomonas aeruginosa [6] = test: Antibacterial activity against Pseudomonas aeruginosa ATCC 27953 after 24 hrs by two fold serial dilution method; type: functional
Staphylococcus aureus [7] = test: Antibacterial activity against Staphylococcus aureus ATCC 29213 after 24 hrs by two fold serial dilution method; type: functional
Klebsiella pneumoniae [8] = test: Antibacterial activity against Klebsiella pneumoniae ATCC 13883 after 24 hrs by two fold serial dilution method; type: functional
Escherichia coli [9] = test: Antibacterial activity against Escherichia coli ATCC 25922 using 100 uL of test compound after 24 hrs by agar well diffusion method; type: functional; how it was run: as §2
Micrococcus luteus [10] = test: Antibacterial activity against Sarcina lutea after 24 hrs by two fold serial dilution method; type: functional
Aspergillus niger [11] = test: Antifungal activity against Aspergillus niger using 100 uL of test compound after 48 hrs by agar well diffusion method; type: functional; how it was run: as §1
Priestia megaterium [12] = test: Antibacterial activity against Bacillus megaterium ATCC 9885 using 100 uL of test compound after 24 hrs by agar well diffusion method; type: functional; how it was run: as §2
Micrococcus luteus [13] = test: Antibacterial activity against Sarcina lutea using 100 uL of test compound after 24 hrs by agar well diffusion method; type: functional; how it was run: as §2
Candida albicans [14] = test: Antifungal activity against Candida albicans NRRL Y-477 after 48 hrs by two fold serial dilution method; type: functional
How it was run: (§3)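 Two-fold serial broth dilution in a suitable broth, run only on compounds giving inhibition zones of at least 16 mm. Final concentrations were […]. Each 5 mL received 0.1 mL inoculum and was incubated 48 h at 28 °C. MIC was the lowest concentration without growth.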

Bacillus subtilis [15] = test: Antibacterial activity against Bacillus subtilis ATCC 6633 after 24 hrs by two fold serial dilution method; type: functional
[16] = Antioxidant activity assessed as DPPH free radical scavenging activity by spectrophotometric assay; type: physicochemical
How it was run: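 Sample solutions at several concentrations were added to 0.004% DPPH in methanol and incubated 60 min in the dark. Absorbance was read at 517 nm against a blank. Inhibition % = (A_blank − A_sample)/A_blank × 100, where the control contained all reagents except the test compound.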

Escherichia coli [17] = test: Antibacterial activity against Escherichia coli ATCC 25922 after 24 hrs by two fold serial dilution method; type: functional
Pseudomonas aeruginosa [18] = test: Antibacterial activity against Pseudomonas aeruginosa ATCC 27953 using 100 uL of test compound after 24 hrs by agar well diffusion method; type: functional; how it was run: as §2
Saccharomyces cerevisiae [19] = test: Antifungal activity against Saccharomyces cerevisiae after 48 hrs by two fold serial dilution method; type: functional; how it was run: as §3
Aspergillus niger [20] = test: Antifungal activity against Aspergillus niger after 48 hrs by two fold serial dilution method; type: functional; how it was run: as §3
Candida albicans [21] = test: Antifungal activity against Candida albicans NRRL Y-477 using 100 uL of test compound after 48 hrs by agar well diffusion method; type: functional; how it was run: as §1

Row | Structure (SMILES) | diameter of the inhibition zone (DIZ) (Saccharomyces cerevisiae [1]) | MIC (Priestia megaterium [2]; ATCC 9885, 24 h) | diameter of the inhibition zone (DIZ) (Bacillus subtilis [3]) | diameter of the inhibition zone (DIZ) (Klebsiella pneumoniae [4]) | diameter of the inhibition zone (DIZ) (Staphylococcus aureus [5]) | MIC (Pseudomonas aeruginosa [6]) | MIC (Staphylococcus aureus [7]) | diameter of the inhibition zone (DIZ) (Escherichia coli [9]) | MIC (Micrococcus luteus [10]) | diameter of the inhibition zone (DIZ) (Aspergillus niger [11]) | diameter of the inhibition zone (DIZ) (Priestia megaterium [12]) | diameter of the inhibition zone (DIZ) (Micrococcus luteus [13]) | MIC (Candida albicans [14]; NRRL Y-477, 48 h) | IC50 [16] | MIC (Escherichia coli [17]; ATCC 25922, 24 h) | diameter of the inhibition zone (DIZ) (Pseudomonas aeruginosa [18]) | MIC (Saccharomyces cerevisiae [19]) | MIC (Aspergillus niger [20]) | diameter of the inhibition zone (DIZ) (Candida albicans [21]) | MIC (Bacillus subtilis [15]; ATCC 6633, 24 h) | further results
1 | CC(Cc1cn(Cc2ccccc2)nn1)(OCc1cn(Cc2ccccc2)nn1)c1ccc(S(=O)(=O)c2ccccc2)cc1 (configuration not stated) | 14 mm | 200 µg/mL (≈ 331 µM) | 14 mm | 15 mm | 14 mm | 200 µg/mL (≈ 331 µM) | inactive | 18 mm | 200 µg/mL (≈ 331 µM) | 34 mm | 17 mm | 17 mm | 200 µg/mL (≈ 331 µM) | 600 µg/mL (≈ 992 µM) | 200 µg/mL (≈ 331 µM) | 19 mm | inactive | 25 µg/mL (≈ 41.3 µM) | 16 mm | – | MIC (Klebsiella pneumoniae [8]): inactive; MIC (Bacillus subtilis [15]): inactive
2 | O=C(Cn1cc(CC(O)c2ccc(S(=O)(=O)c3ccccc3)cc2)nn1)c1ccc(F)cc1 (configuration not stated) | inactive | 200 µg/mL (≈ 430 µM) | 19 mm | 15 mm | 14 mm | 200 µg/mL (≈ 430 µM) | inactive | 14 mm | 200 µg/mL (≈ 430 µM) | 32 mm | 17 mm | 20 mm | – | 275 µg/mL (≈ 591 µM) | – | 19 mm | inactive | 50 µg/mL (≈ 107 µM) | 13 mm | 200 µg/mL (≈ 430 µM) | MIC (Klebsiella pneumoniae [8]): inactive; MIC (Candida albicans [14]): inactive; MIC (Escherichia coli [17]): inactive
3 | O=C(Cn1cc(CC(O)c2ccc(S(=O)(=O)c3ccccc3)cc2)nn1)c1ccc(S(=O)(=O)c2ccccc2)cc1 (configuration not stated) | 16 mm | – | 20 mm | 19 mm | 17 mm | 200 µg/mL (≈ 340 µM) | – | 17 mm | 100 µg/mL (≈ 170 µM) | 28 mm | 15 mm | 22 mm | – | 74 µg/mL (≈ 126 µM) | – | 17 mm | 200 µg/mL (≈ 340 µM) | 50 µg/mL (≈ 85.1 µM) | 15 mm | 200 µg/mL (≈ 340 µM) | MIC (Priestia megaterium [2]): inactive; MIC (Staphylococcus aureus [7]; ATCC 29213, 24 h): 200 µg/mL (≈ 340 µM); MIC (Klebsiella pneumoniae [8]; ATCC 13883, 24 h): 200 µg/mL (≈ 340 µM); MIC (Candida albicans [14]): inactive; MIC (Escherichia coli [17]): inactive
4 | O=C(Cn1cc(COC(Cc2cn(CC(=O)c3ccc(Br)cc3)nn2)c2ccc(S(=O)(=O)c3ccccc3)cc2)nn1)c1ccc(Br)cc1 (configuration not stated) | 20 mm | 200 µg/mL (≈ 249 µM) | 17 mm | inactive | 17 mm | inactive | – | 17 mm | 200 µg/mL (≈ 249 µM) | 20 mm | 20 mm | 22 mm | 200 µg/mL (≈ 249 µM) | 150 µg/mL (≈ 186 µM) | 200 µg/mL (≈ 249 µM) | inactive | 200 µg/mL (≈ 249 µM) | 200 µg/mL (≈ 249 µM) | 21 mm | 200 µg/mL (≈ 249 µM) | MIC (Staphylococcus aureus [7]; ATCC 29213, 24 h): 200 µg/mL (≈ 249 µM); MIC (Klebsiella pneumoniae [8]): inactive
5 | CC(Cc1cn(CC(=O)c2ccccc2)nn1)(OCc1cn(CC(=O)c2ccccc2)nn1)c1ccc(S(=O)(=O)c2ccccc2)cc1 (configuration not stated) | 16 mm | 200 µg/mL (≈ 303 µM) | 16 mm | 23 mm | inactive | 200 µg/mL (≈ 303 µM) | inactive | 21 mm | 200 µg/mL (≈ 303 µM) | 28 mm | 17 mm | 17 mm | – | 125 µg/mL (≈ 189 µM) | 200 µg/mL (≈ 303 µM) | 19 mm | 200 µg/mL (≈ 303 µM) | 50 µg/mL (≈ 75.7 µM) | 15 mm | – | MIC (Klebsiella pneumoniae [8]; ATCC 13883, 24 h): 200 µg/mL (≈ 303 µM); MIC (Candida albicans [14]): inactive; MIC (Bacillus subtilis [15]): inactive
6 | O=S(=O)(c1ccccc1)c1ccc(C(O)Cc2cn(Cc3ccccc3)nn2)cc1 (configuration not stated) | 17 mm | – | 17 mm | 23 mm | 19 mm | 200 µg/mL (≈ 477 µM) | – | 19 mm | 200 µg/mL (≈ 477 µM) | 30 mm | 14 mm | 20 mm | 200 µg/mL (≈ 477 µM) | 200 µg/mL (≈ 477 µM) | 200 µg/mL (≈ 477 µM) | 20 mm | 200 µg/mL (≈ 477 µM) | 50 µg/mL (≈ 119 µM) | 19 mm | 200 µg/mL (≈ 477 µM) | MIC (Priestia megaterium [2]): inactive; MIC (Staphylococcus aureus [7]; ATCC 29213, 24 h): 200 µg/mL (≈ 477 µM); MIC (Klebsiella pneumoniae [8]; ATCC 13883, 24 h): 200 µg/mL (≈ 477 µM)
7 | O=S(=O)(c1ccccc1)c1ccc(C(Cc2cn(Cc3ccccc3)nn2)OCc2cn(Cc3ccccc3)nn2)cc1 (configuration not stated) | 18 mm | – | 15 mm | 17 mm | 14 mm | 200 µg/mL (≈ 339 µM) | inactive | 19 mm | 200 µg/mL (≈ 339 µM) | 30 mm | 14 mm | 17 mm | 200 µg/mL (≈ 339 µM) | 500 µg/mL (≈ 846 µM) | 200 µg/mL (≈ 339 µM) | 18 mm | 200 µg/mL (≈ 339 µM) | 50 µg/mL (≈ 84.6 µM) | 18 mm | – | MIC (Priestia megaterium [2]): inactive; MIC (Klebsiella pneumoniae [8]; ATCC 13883, 24 h): 200 µg/mL (≈ 339 µM); MIC (Bacillus subtilis [15]): inactive
